# Measured values as given in ChEMBL document CHEMBL1142711 (J Med Chem, 2005).
# How the values were obtained:
# Mu-type opioid receptor [1] = target: T1, Mu-type opioid receptor (Rattus norvegicus, UniProt P33535); assay: Inhibition of [3H]diprenorphine binding to rat Opioid receptor mu 1 expressed in C6 cells; type: cell-based
# Procedure, shortened: (§1)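 Competition binding with [3H]diprenorphine on rat MOR or DOR expressed in C6 cells and human KOR in CHO cells. Mean of three experiments, each in duplicate.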
# [2] = target: T2, Kappa-type opioid receptor (Homo sapiens, UniProt P41145); assay: Antagonistic activity against human opioid receptor kappa 1 expressed in CHO cells in [35S]GTP gamma S assay; type: functional, cell-based
# Procedure, shortened: (§2)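 Antagonism in [35S]GTPγS binding on membranes: rat MOR/DOR in C6 cells, human KOR in CHO cells. Agonist dose-response curves run with and without test ligand: DAMGO (MOR), SNC80 (DOR), U69593 (KOR). Ke = [antagonist]/(dose-ratio − 1), ± SEM. Three separate experiments.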
# [3] = target: Mu-type opioid receptor (Rattus norvegicus) (UniProt P33535); assay: Stimulation of [35S]-GTP-gamma S binding to Opioid receptor mu 1 expressed in C6 cells; type: functional, cell-based
# [4] = Relative binding affinity for rat Opioid receptor mu 1 and human Opioid receptor kappa 1
# [5] = Relative binding affinity for rat Opioid receptor delta 1 and human Opioid receptor kappa 1
# [6] = target: T3, Delta-type opioid receptor (Rattus norvegicus, UniProt P33533); assay: Agonist activity against Opioid receptor delta 1 expressed in C6 cells in [35S]-GTP-gamma S assay; No stimulation up to 10000 nM; type: functional, cell-based
# [7] = target: T2, Kappa-type opioid receptor; assay: Agonist activity against Opioid receptor kappa 1 expressed in CHO cells in [35S]-GTP-gamma S assay; No stimulation up to 10000 nM; type: functional, cell-based
# [8] = target: T2, Kappa-type opioid receptor; assay: Inhibition of [3H]diprenorphine binding to human opioid receptor kappa 1 expressed in CHO cells; type: cell-based; procedure, shortened: as §1
# Mu-type opioid receptor [9] = target: T1, Mu-type opioid receptor; assay: Agonist activity against rat Opioid receptor mu 1 expressed in C6 cells in [35S]-GTP-gamma S binding assay; type: functional, cell-based
# [10] = target: T3, Delta-type opioid receptor; assay: Inhibition of [3H]diprenorphine binding to rat Opioid receptor delta 1 expressed in C6 cells; type: cell-based; procedure, shortened: as §1
# [11] = target: Mu-type opioid receptor (Rattus norvegicus) (UniProt P33535); assay: Antagonistic activity against rat opioid receptor mu 1 expressed in C6 cells in [35S]GTP gamma S assay; type: functional, cell-based; procedure, shortened: as §2
# [12] = target: Delta-type opioid receptor (Rattus norvegicus) (UniProt P33533); assay: Antagonistic activity against rat opioid receptor delta 1 expressed in C6 cells in [35S]GTP gamma S assay; type: functional, cell-based; procedure, shortened: as §2
# [13] = target: T2, Kappa-type opioid receptor; assay: Stimulation of [35S]-GTP-gamma S binding to Opioid receptor kappa 1 expressed in […] cells; type: functional, cell-based
# Mus musculus [14] = assay: In vivo effective concentration for agonist activity in mouse tail withdrawal assay for antinociception after 1 hr of pre treatment with U-69,593 icv administration (10 nmol); type: functional, organism-based
# Procedure, shortened: (§3)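 Mouse warm-water tail withdrawal, water at 50 °C. Agonist U69593 given sc, and its dose-response EC50 (mg/kg) determined. Pretreatment 1, 3, 18, 24 or 48 h before, sc at 10 or 32 mg/kg; or icv 10 nmol at 1, 24, 48 or 168 h before. Vehicle control at −1 h. Fold shift and its significance reported.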
# Mus musculus [15] = assay: In vivo effective concentration for agonist activity in mouse tail withdrawal assay for antinociception after 1 hr of pre treatment with U-69,593 sc administration (10 mg/kg); type: functional, organism-based; procedure, shortened: as §3
# Mus musculus [16] = assay: In vivo effective concentration for agonist activity in mouse tail withdrawal assay for antinociception after 3h of pre treatment with U-69,593 sc administration (10 mg/kg); type: functional, organism-based; procedure, shortened: as §3
# Mus musculus [17] = assay: In vivo effective concentration for agonist activity in mouse tail withdrawal assay for antinociception after 18 h of pre treatment with U-69,593 sc administration (10 mg/kg); type: functional, organism-based; procedure, shortened: as §3
# Mus musculus [18] = assay: In vivo effective concentration for agonist activity in mouse tail withdrawal assay for antinociception after 24 hr of pre treatment with U-69,593 icv administration (10 nmol); type: functional, organism-based; procedure, shortened: as §3
# Mus musculus [19] = assay: In vivo effective concentration for agonist activity in mouse tail withdrawal assay for antinociception after 24 hr of pre treatment with U-69,593 sc administration (10 mg/kg); type: functional, organism-based; procedure, shortened: as §3
# Mus musculus [20] = assay: In vivo effective concentration for agonist activity in mouse tail withdrawal assay for antinociception after 24 hr of pre treatment with U-69,593 sc administration (32 mg/kg); type: functional, organism-based; procedure, shortened: as §3
# Mus musculus [21] = assay: In vivo effective concentration for agonist activity in mouse tail withdrawal assay for antinociception after 48 hr of pre treatment with U-69,593 icv administration (10 nmol); type: functional, organism-based; procedure, shortened: as §3
# Mus musculus [22] = assay: In vivo effective concentration for agonist activity in mouse tail withdrawal assay for antinociception after 48 hr of pre treatment with U-69,593 sc administration (10 mg/kg); type: functional, organism-based; procedure, shortened: as §3
# Mus musculus [23] = assay: In vivo effective concentration for agonist activity in mouse tail withdrawal assay for antinociception after 168h of pre treatment with U-69,593 icv administration (10 nmol); type: functional, organism-based; procedure, shortened: as §3
# [24] = target: T2, Kappa-type opioid receptor; assay: Agonist activity against human Opioid receptor kappa 1 expressed in CHO cells in [35S]-GTP-gamma S binding assay; type: functional, cell-based
# Mu-type opioid receptor [25] = target: T1, Mu-type opioid receptor; assay: Agonist activity against Opioid receptor mu 1 expressed in C6 cells in [35S]-GTP-gamma S assay; No stimulation up to 10000 nM; type: functional, cell-based
# T2 sequence (P41145 whole entry): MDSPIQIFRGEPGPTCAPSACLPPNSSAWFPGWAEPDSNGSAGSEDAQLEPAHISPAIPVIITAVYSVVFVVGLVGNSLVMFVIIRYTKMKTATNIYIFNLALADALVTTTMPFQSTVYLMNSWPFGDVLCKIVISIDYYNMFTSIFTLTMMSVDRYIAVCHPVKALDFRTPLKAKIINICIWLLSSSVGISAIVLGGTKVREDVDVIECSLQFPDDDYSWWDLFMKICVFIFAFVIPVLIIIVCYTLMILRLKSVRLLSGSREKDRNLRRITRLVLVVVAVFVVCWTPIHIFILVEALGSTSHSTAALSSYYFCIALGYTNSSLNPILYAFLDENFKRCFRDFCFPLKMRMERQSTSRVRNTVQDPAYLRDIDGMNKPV
# T3 sequence (P33533 whole entry): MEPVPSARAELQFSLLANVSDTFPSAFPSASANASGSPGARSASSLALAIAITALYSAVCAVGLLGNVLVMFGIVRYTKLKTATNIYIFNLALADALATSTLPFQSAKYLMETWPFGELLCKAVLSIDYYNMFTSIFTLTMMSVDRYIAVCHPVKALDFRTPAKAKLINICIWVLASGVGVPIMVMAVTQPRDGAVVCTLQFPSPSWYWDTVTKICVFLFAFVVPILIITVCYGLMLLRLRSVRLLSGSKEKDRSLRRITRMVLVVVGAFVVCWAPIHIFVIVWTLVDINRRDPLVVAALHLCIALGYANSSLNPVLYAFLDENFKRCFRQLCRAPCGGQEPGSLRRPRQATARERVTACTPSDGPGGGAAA
# Mu-type opioid receptor (Rattus norvegicus), sequence (P33535 whole entry): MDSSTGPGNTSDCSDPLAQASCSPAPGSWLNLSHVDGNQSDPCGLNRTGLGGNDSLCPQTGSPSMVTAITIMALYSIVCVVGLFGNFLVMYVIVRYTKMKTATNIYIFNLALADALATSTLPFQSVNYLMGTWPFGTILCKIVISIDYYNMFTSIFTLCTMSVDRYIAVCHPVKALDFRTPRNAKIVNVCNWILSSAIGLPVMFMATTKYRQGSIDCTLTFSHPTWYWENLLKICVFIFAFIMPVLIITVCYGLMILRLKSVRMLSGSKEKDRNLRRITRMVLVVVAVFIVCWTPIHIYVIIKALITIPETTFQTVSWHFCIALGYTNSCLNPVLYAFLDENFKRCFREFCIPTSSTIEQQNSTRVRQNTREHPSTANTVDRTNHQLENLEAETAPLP
# T1 sequence (P33535 whole entry): as above
# Delta-type opioid receptor (Rattus norvegicus), sequence (P33533 whole entry): as the sequence (P33533 whole entry) above
Structure (SMILES),Ki (Mu-type opioid receptor [1]),Ke [2],Stimulation [3],Ratio [4],Ratio [5],EC50 [6],EC50 [7],Ki [8],EC50 (Mu-type opioid receptor [9]),Ki [10],Ke [11],Ke [12],EC50 (Mus musculus [18]),EC50 (Mus musculus [20]),further results
CN1CC[C@]23c4c5ccc(O)c4O[C@H]2c2[nH]c4c(c2C[C@@]3(O)[C@H]1C5)C[C@@]1(O)[C@H]2Cc3ccc(O)c5c3[C@@]1(CCN2C)[C@H]4O5,63.6 nM,27 nM,66%,8,13,Not Active,Not Active,7.7 nM,1390 nM,98.2 nM,–,–,–,–,–
Oc1ccc2c3c1O[C@H]1c4c(c5c(n4Cc4ccccc4)[C@@H]4Oc6c(O)ccc7c6[C@@]46CCN(CC4CC4)[C@H](C7)[C@]6(O)C5)C[C@@]4(O)[C@@H](C2)N(CC2CC2)CC[C@]314,10 nM,0.26 nM,38%,14,12,Not Active,–,0.7 nM,187 nM,8.6 nM,25.5 nM,13.3 nM,26.3 mh/kg,5.7 mh/kg,Stimulation [13]: 29%; EC50 (Mus musculus [14]): 49.1 mh/kg; EC50 (Mus musculus [15]): 2 mg/kg; EC50 (Mus musculus [16]): 2.1 mg/kg; EC50 (Mus musculus [17]): 9 mg/kg; EC50 (Mus musculus [19]): 4.4 mg/kg; EC50 (Mus musculus [21]): 74.2 mh/kg; EC50 (Mus musculus [22]): 9.9 mh/kg; EC50 (Mus musculus [23]): 37 mh/kg; EC50 [24]: 1910 nM
Oc1ccc2c3c1O[C@H]1c4[nH]c5c(c4C[C@@]4(O)[C@@H](C2)N(CC2CC2)CC[C@]314)C[C@@]1(O)[C@H]2Cc3ccc(O)c4c3[C@@]1(CCN2CC1CC1)[C@H]5O4 [NORBINALTORPHIMINE],–,0.11 nM,–,–,–,Not Active,Not Active,–,–,5.8 nM,2.38 nM,5.17 nM,31.8 mg/kg,22.7 mg/kg,EC50 (Mu-type opioid receptor [25]): Not Active
C[C@H]1c2c(c3c(n2Cc2ccccc2)[C@@H]2Oc4c(O)ccc5c4[C@@]24CCN(C)[C@H](C5)[C@]4(O)C3)CC2(O)[C@H]3Cc4ccc(O)c(O)c4[C@@]12CCN3C (stereo partly specified),–,311 nM,54%,0.3,8,–,–,–,–,–,–,–,–,–,–
